The source of these data is PMC5091360 (Science Advances, 2016).

Assay [1] relates to FGF receptors. The note with it: cited from earlier work.
Assay [2] has as its system ERK1/2 pathway in lymphatic endothelial cells (LECs). In words: ERK1/2 phosphorylation in lymphatic endothelial cells. Format: cell-based, human. The note with it: growth factor 100 ng/ml, 10 min, 37°C, 1% DMSO, heparin 10 U/ml. An outline of the steps: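 Human dermal lymphatic microvascular endothelial cells were cultured overnight in EBM2 with 2% FBS, then starved 18 h in EBM2 with 0.2% BSA. They were stimulated with VEGF-A, VEGF-C or FGF-1, with or without test peptide or scrambled peptide (30 μg/ml). Lysates were immunoblotted for total and phospho-ERK1/2 using infrared-dye secondaries, and the phospho/total intensity ratio was taken. Two experiments were run; ANOVA with Tukey.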

The target in assay [3] is T1, VEGFR-3 (Mus musculus, UniProt P35917).
T1 sequence (P35917 25-770): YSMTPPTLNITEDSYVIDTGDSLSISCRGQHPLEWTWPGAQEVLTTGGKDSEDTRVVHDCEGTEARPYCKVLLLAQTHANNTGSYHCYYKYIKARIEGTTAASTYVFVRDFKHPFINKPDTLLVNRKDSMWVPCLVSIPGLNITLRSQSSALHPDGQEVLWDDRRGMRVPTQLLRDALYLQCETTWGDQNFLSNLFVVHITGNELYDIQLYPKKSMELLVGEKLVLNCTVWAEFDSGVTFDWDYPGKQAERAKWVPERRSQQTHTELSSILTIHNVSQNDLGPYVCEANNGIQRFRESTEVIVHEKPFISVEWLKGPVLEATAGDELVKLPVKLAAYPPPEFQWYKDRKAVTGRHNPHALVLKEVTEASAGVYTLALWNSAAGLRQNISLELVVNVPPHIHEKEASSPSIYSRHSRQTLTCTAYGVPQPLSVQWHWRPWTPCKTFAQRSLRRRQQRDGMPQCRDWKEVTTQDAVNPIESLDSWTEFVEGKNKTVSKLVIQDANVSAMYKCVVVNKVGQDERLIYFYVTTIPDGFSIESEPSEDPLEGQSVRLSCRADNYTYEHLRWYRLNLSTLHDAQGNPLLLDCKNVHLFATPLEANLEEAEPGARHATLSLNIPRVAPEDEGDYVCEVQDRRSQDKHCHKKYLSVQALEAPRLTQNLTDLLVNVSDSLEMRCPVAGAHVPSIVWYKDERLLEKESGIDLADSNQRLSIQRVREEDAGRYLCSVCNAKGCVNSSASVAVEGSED
Nature of the assay: competition assay, binding of phage PCAIWF to immobilized VEGFR-3.

The subject of assay [4] is mouse VEGFR-3. In words: phage binding assay, immobilized mouse VEGFR-3. Conditions: 10^8 TU in 50 μl PBS, 2 hours, room temperature; control insertless phage Fd; colony count or phage-FLISA; triplicate plating.
Assay [5] has as its system human VEGFR-3. In words: phage binding assay, immobilized human VEGFR-3. The note with it: 10^8 TU in 50 μl PBS, 2 hours, room temperature; control insertless phage Fd; colony count or phage-FLISA; triplicate plating.
For assay [6], the target named is T2, recombinant IgD2 domain of human VEGFR-3 (human, UniProt P35916 136-229).
T2 sequence: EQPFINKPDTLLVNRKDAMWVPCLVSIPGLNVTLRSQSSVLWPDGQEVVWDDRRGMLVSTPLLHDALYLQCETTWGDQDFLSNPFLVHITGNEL
In words: ELISA. In general terms: An ELISA detects its analyte on a solid surface through an enzyme-linked reagent.

In assay [7] the target is T3, recombinant IgD2-3 domains of human VEGFR-3 (human, UniProt P35916 136-332).
T3 sequence: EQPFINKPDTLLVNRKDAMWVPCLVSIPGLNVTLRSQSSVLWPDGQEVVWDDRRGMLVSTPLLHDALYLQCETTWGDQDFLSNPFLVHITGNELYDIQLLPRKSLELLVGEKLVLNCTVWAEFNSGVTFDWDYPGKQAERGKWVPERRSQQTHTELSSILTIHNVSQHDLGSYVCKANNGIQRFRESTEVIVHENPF
Nature of the assay: ELISA.

For assay [8], the target named is T4, recombinant mouse VEGFR-3/Fc (mouse, UniProt P35917 25-770).
T4 sequence: T1 sequence (P35917 25-770)
In words: phage binding assay.

Assay [9] concerns the target T5, human VEGFR-3 extracellular domain (Fc fusion) (human, UniProt P35916 25-775).
T5 sequence: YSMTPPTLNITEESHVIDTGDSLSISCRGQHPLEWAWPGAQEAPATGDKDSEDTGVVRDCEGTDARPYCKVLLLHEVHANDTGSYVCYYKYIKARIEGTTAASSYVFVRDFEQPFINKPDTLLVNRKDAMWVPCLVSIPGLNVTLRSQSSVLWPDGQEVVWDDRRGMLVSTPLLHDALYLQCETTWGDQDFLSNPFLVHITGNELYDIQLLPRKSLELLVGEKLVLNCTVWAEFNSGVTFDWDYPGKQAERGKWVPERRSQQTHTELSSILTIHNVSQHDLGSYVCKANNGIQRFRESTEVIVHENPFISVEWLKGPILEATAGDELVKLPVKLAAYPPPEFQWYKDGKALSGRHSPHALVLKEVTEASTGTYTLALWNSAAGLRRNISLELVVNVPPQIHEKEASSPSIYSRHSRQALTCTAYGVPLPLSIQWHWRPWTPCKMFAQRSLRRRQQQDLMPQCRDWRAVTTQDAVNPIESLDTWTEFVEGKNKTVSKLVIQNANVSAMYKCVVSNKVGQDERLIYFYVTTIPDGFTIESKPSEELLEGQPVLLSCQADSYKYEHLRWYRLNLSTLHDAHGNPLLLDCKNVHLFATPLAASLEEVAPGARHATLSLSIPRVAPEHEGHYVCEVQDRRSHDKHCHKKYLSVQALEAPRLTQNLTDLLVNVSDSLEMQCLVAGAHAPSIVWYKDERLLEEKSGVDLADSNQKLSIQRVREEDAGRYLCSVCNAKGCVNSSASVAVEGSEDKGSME
In words: phage binding assay.

Assay [10] concerns human VEGFR-1. Nature of the assay: FLISA binding assay, NRP-2 to VEGFR-1. Conditions: rat NRP-2, FLISA. An outline of the steps: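 Human VEGFR-1 extracellular domain coated at 200 ng per well in PBS overnight at 4°C, then blocked with Odyssey blocking buffer. Wells incubated with NRP-1 or NRP-2 in PBS with 10% (v/v) DMSO and 10% blocking buffer, with or without peptide (100 μg/ml). Bound NRP detected with goat anti-NRP-1 or anti-NRP-2 serum (1:100), then IRDye 680LT anti-goat, by infrared scanning. Duplicate wells; ANOVA with Tukey.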

Assay [11] has as its target T5, human VEGFR-3 extracellular domain (Fc …). Nature of the assay: ELISA.
For assay [12], the target named is human VEGFR-2 extracellular domain (Fc fusion) (human, UniProt P35968 20-764). Nature of the assay: ELISA.
Assay [13] addresses human VEGFR-1 extracellular domain (Fc fusion) (human, UniProt P17948 27-758). In words: ELISA.

Ends that are not written are not given here.

Sequence of human VEGFR-2 extracellular domain (Fc fusion) (P35968 20-764): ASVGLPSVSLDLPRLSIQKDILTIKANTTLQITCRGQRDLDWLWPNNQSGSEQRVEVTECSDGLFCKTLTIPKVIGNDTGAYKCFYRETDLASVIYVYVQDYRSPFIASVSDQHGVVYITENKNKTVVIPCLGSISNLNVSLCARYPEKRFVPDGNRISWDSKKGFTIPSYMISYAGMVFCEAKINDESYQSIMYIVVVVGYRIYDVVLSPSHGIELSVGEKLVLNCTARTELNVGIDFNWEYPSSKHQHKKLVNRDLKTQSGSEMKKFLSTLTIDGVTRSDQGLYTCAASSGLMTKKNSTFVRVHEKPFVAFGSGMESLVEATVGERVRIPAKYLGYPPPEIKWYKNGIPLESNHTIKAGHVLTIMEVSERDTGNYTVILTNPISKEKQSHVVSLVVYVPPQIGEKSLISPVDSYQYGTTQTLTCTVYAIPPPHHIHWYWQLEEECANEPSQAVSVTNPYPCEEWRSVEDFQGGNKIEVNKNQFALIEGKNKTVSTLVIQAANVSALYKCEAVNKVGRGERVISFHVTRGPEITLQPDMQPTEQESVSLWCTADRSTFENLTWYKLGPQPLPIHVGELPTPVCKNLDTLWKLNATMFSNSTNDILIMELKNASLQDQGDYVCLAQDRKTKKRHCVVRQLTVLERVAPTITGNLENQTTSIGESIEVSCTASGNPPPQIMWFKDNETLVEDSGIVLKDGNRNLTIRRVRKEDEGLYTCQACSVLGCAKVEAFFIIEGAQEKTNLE
Sequence of human VEGFR-1 extracellular domain (Fc fusion) (P17948 27-758): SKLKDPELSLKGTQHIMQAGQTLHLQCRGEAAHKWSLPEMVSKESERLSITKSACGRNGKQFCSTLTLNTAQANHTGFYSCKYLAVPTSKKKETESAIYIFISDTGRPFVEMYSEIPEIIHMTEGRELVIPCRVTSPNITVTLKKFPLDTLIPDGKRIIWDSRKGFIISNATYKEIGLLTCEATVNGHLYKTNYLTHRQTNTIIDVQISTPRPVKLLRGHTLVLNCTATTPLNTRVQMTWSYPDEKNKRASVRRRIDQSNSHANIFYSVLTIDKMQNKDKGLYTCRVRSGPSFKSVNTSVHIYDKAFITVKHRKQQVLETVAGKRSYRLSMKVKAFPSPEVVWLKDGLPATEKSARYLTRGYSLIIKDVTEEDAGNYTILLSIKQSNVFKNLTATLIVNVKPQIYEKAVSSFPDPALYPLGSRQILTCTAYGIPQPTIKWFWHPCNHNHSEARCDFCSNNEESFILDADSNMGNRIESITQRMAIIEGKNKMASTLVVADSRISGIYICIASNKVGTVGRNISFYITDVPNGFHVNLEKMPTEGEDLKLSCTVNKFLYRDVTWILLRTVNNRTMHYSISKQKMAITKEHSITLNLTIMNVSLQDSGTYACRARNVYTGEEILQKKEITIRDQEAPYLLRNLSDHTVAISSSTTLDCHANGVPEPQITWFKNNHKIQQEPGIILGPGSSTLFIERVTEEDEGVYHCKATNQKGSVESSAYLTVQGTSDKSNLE

Take `COc1c(C)c(C(=O)c2ccc(N)c(C(=O)[O-])c2)n2ccccc12.[Na+]` [SSR128129E]: in [1], the “effect on FGF receptors” value was “binds to and prevents the activation of all four FGF receptors”; the “interaction with ligand-binding domain of the FGF receptors” value is recorded as “does not interact with the ligand-binding domain of the receptors”.
“FGF-1: fibroblast growth factor, recombinant human ligand”: the “phosphorylation of ERK1/2 upon growth factor stimulation” value in [2] is reported as “phosphorylation of ERK1/2 increases”.
For PSAIWF [PSAIWF], in assay [3], the IC50 (usually the concentration at which inhibition is half-maximal) is approximately 278 µM.
WVCSGG [phage WVCSGG]: in [4], the “phage binding to mouse VEGFR-3” value is “both phages bound to mouse and human VEGFR-3”. Besides, in assay [5], the “phage binding to human VEGFR-3” value was “both phages bound to mouse and human VEGFR-3”.

B1: synthetic peptide WVCSGG (peptide)
peptide: WVCSGG
Consider B1, for which the binding result in [6] and in assay [7] was “binds” in each case.

B2: phage WVCSGG (peptide)
peptide: WVCSGG
Consider B2, for which the binding result in assay [8] and in [9] was “binds” each time.

B3: NRP-2: neuropilin, co-receptor for VEGF; rat NRP-2 (protein)
chain: QQDPPCGGRLNSKDAGYITSPGYPQDYPSHQNCEWVVYAPEPNQKIVLNFNPHFEIEKHDCKYDFIEIRDGDSESADLLGKHCGNIAPPTIISSGSVLYIKFTSDYARQGAGFSLRYEIFKTGSEDCSKNFTSPNGTIESPGFPEKYPHNLDCTFTILAKPRMEIILQFLTFDLEHDPLQVGEGDCKYDWLDIWDGIPHVGPLIGKYCGTKTPSKLRSSTGILSLTFHTDMAVAKDGFSARYYLVHQEPPENFQCNAPLGMESGRIANEQISASSTFSDGRWTPQQSRLHGDDNGWTPNVDSNKEYLQVDLRFLTMLTAIATQGAISRETQKGYYVKSYKLEVSTNGEDWMVYRHGKNHKVFQANNDATELVLNKLHTPLLTRFIRIRPQTWHLGIALRLELFGCRVTDAPCSNMLGMLSGLIADTQISASSTREYLWSPSAARLVSSRSGWFPRNPQAQPGEEWLQVDLGTPKTVKGVIIQGARGGDSITAMEARAFVRKFKVSYSLNGKDWEYIQDPRTQQPKLFEGNMHYDTPDIRRFEPVPAQYVRVYPERWSPAGIGMRLEVLGCDWTDSKPTVETLGPTVKSEETTTPYPMDEDATECGENCSFEDDKDLQLPSGFNCNFDFPEETCGWMYDRAKWLQSTWISSANPNDRTFPDDKNFLKLQSDGGREGQFGRLISPPVHLPRSPVCMEFQYQAMGGHGVALQVVREARQESKLLWVIREDQGSEWKHGRIILPSYDMEYQIVFEGVIGKGRSGEISIDDIRISTDVPLENCMEPISAFAVDIPEIHGGEGYEDEIDDDYEGDWNNSSSTSGAGSPSSGKEKSWLYTLDP
With B3, in assay [10], the “NRP-2 binding to VEGFR-1” value was “strong interaction”.

B4: synthetic peptide PCAIWF (peptide)
peptide: PCAIWF
For B4, the binding result in assay [6], in [7] and in [11] was “binds” throughout.

B5: phage PCAIWF (peptide)
peptide: PCAIWF
Take B5: the binding result in [6], in assay [7], in assay [8] and in [9] was “binds” each time.

B6: synthetic peptide PSAIWF (peptide)
peptide: PSAIWF
As to B6, the binding result in [12], in assay [11] and in assay [13] was “binds” each time.
